Test results: ChEMBL document CHEMBL5506039, “Discovery and Optimization of Tambjamines as a Novel Class of Antileishmanial Agents” (J Med Chem, 2024)
Activity calls are given as the source filed them. The rule behind the calls is not given here.

Experiments:
Leishmania mexicana [1] = test: (§1) Antileishmanial activity against Leishmania mexicana MNYC/BZ/62/M379 amastigotes expressing red-shifted firefly luciferase from integrated ribosomal (28S) RNA locus infected in mouse J774.A1 cells assessed as reduction in parasite survival measured after 96 hrs by luminescence based analysis; type: functional, organism-based; conditions: MNYC/BZ/62/M379, J774.A1, 96 h
How it was run: (§2)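 J774A.1 macrophages infected with stationary-phase luciferase-expressing promastigotes at 10:1 parasites:macrophage, overnight at 37 °C, 5% CO₂. Non-internalized parasites washed off and 1 × 10⁴ cells/well replated in MEM/10% HI-FBS. Compounds in DMSO added as serial 3-fold dilutions (typically 10 μM–1 nM) for 96 h. Luciferase luminescence read; EC50 from log-transformed sigmoidal variable-slope fit. Mean ± SD of ≥2 independent experiments.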

[2] = Therapeutic index, ratio of EC50 for mouse J774.A1 cells to EC50 for antileishmanial activity against Leishmania mexicana MNYC/BZ/62/M379 amastigotes expressing red-shifted firefly luciferase from integrated ribosomal (28S) RNA locus infected in mouse J774.A1 cells; type: toxicity, cell-based; conditions: read-out: TI
Leishmania mexicana [3] = test: as §1, with “as” for “as reduction in”, “survival at 0.1 uM” for “survival”, “analysis relative to control” for “analysis”; type: functional; conditions: MNYC/BZ/62/M379, J774.A1
[4] = Cytotoxicity against mouse J774.A1 cells assessed as cell survival at 0.1 uM measured after 96 hrs by SYBR Green II dye based analysis relative to control; type: toxicity; conditions: read-out: Survival
How it was run: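 Uninfected J774A.1 mouse macrophages were plated at 1 × 10⁴ cells/well in DMEM with 10% heat-inactivated FBS and left 3 h at 37 °C to reattach. Compounds were added from DMSO, and analogues were screened at 0.1 μM. After 96 h at 37 °C in 5% CO₂, medium was removed. SYBR Green II (1:1000 in 1% Triton/PBS) was added for 1 h in the dark at room temperature, and fluorescence was read at Ex 485/Em 535 as a DNA-content measure of viability.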

[5] = Cytotoxicity against mouse J774.A1 cells assessed as reduction in cell survival measured after 96 hrs by SYBR Green II dye based analysis; type: toxicity
How it was run: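 Uninfected J774A.1 macrophages, 1 × 10⁴ cells/well in DMEM/10% HI-FBS, reattached 3 h, then exposed to compounds for 96 h. DNA content read after lysis with SYBR Green II (1:1000 in 1% Triton/PBS), 1 h dark at room temperature, fluorescence Ex 485/Em 535.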

[6] = Therapeutic index, ratio of IC50 for human HepG2 cells to EC50 for antileishmanial activity against Leishmania donovani amastigotes expressing red-shifted firefly luciferase from integrated ribosomal (28S) RNA locus infected in mouse J774.A1 cells; type: toxicity, cell-based; conditions: read-out: TI
How it was run: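 TI computed as HepG2 IC50 divided by L. donovani EC50. HepG2: MTT assay with 48 h exposure to 10–0.15 μg/mL (1.6-fold dilutions), triplicates, sigmoidal variable-slope fit. Amastigotes: J774A.1 macrophages infected with RS-luciferase promastigotes at 10:1, washed after 24 h, then 96 h compound exposure (3-fold dilutions, 10 μM–1 nM) in MEM/10% HI-FBS at 37 °C, 5% CO₂; luciferase readout.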

Leishmania donovani = test: Antileishmanial activity against Leishmania donovani amastigotes expressing red-shifted firefly luciferase from integrated ribosomal (28S) RNA locus infected in mouse J774.A1 cells assessed as reduction in parasite growth measured after 96 hrs by luminescence based analysis; type: functional, organism-based; conditions: J774.A1, 96 h; how it was run: as §2
Leishmania mexicana [7] = test: as §1, with “inhibition of” for “reduction in”, “growth at 0.1 uM” for “survival”, “analysis relative to control” for “analysis”; type: functional; conditions: MNYC/BZ/62/M379, J774.A1, read-out: INH
[8] = Metabolic stability in pre-warmed pooled human liver microsomes assessed as half life at 1 uM measured upto 60 mins by LC-MS analysis; type: ADME, Microsome
How it was run: (§3)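 Compound at 1 μM final with 0.5 mg/mL pooled human or mouse liver microsomes, 1.3 mM NADP and 3.3 mM MgCl₂ in 100 mM potassium phosphate, pH 7.4. Reaction started with 1 U/mL G6PD at 37 °C with shaking.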

HepG2 = test: Cytotoxicity against human HepG2 cells assessed as inhibition of cell growth incubated for 48 hrs by MTT assay; type: toxicity, cell-based
How it was run: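 HepG2 cells, 2.5 × 10⁴/well in supplemented complete MEM, settled overnight at 37 °C, 5% CO₂. Compounds given as 11 duplicate 1.6-fold dilutions, 10 to 0.15 μg/mL, for 48 h. MTT added for 1 h in the dark at room temperature, formazan dissolved in acidified isopropanol, absorbance read. Triplicate runs; IC50 by sigmoidal variable-slope regression.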

[9] = Metabolic stability in pre-warmed pooled mouse liver microsomes assessed as half life at 1 uM measured upto 60 mins by LC-MS analysis; type: ADME, Microsome; how it was run: as §3
Leishmania mexicana [10] = test: Antileishmanial activity against Leishmania mexicana amastigotes expressing red-shifted firefly luciferase from integrated ribosomal (28S) RNA locus infected in female BALB/c mouse assessed as retardation of lesion progression by measuring reduction in luminescence signal over infected footpad at …; type: functional, organism-based; conditions: dose 40.0 mg/kg/day, route po, time 20-29 day
Leishmania mexicana [11] = test: Antileishmanial activity against Leishmania mexicana amastigotes expressing red-shifted firefly luciferase from integrated ribosomal (28S) RNA locus infected in female BALB/c mouse assessed as retardation of lesion progression by measuring reduction in footpad lesion at 40 mg/kg/day, po …; type: functional, organism-based; conditions: time 20-29 day

Row | Compound | EC50 (Leishmania mexicana [1]) [nM] | selectivity ratio [2] | survival at 0.1 µM (Leishmania mexicana [3]) [%] | viability at 96 h, 0.1 µM [4] [%] | EC50 at 96 h [5] [nM] | selectivity ratio [6] | EC50 (Leishmania donovani) [nM] | percent inhibition of parasite growth at 0.1 µM (Leishmania mexicana [7]) [%] | half-life at 1 µM [8] [min] | IC50 (HepG2) [nM] | half-life at 1 µM [9] [min] | Activity (Leishmania mexicana [10]) | Activity (Leishmania mexicana [11])
1 | CCC1=C/C(=C\NC23CC4CC(CC(C4)C2)C3)N=C1c1ccc[nH]1 | 37.5 | 24 | 11.3 | 50 | 884 | 168 | 90.5 | – | – | – | – | – | –
2 | COC1=CC(c2ccc[nH]2)=N/C1=C\NC1CCCCCC1.Cl | 32.5 | 17 | 4.84 | 99.6 | 550 | 73 | 139 | > 95 | 52.1 | – | – | – | –
3 | COC1=CC(c2ccc[nH]2)=N/C1=C\N[C@H]1CC[C@H](C)CC1.Cl | 40 | 17 | 12.4 | 66.6 | 696 | 28 | 122 | – | 17.3 | 3420 | – | – | –
4 | CC1=C(C)/C(=C/NC2CCCCCC2)N=C1c1ccc(CC(C)C)[nH]1.Cl | 44.3 | 28 | 2.3 | 74.5 | 1240 | – | – | > 96 | > 60 | – | > 60 | – | –
5 | C(/NC1CCCCCC1)=C1/N=C(c2ccc[nH]2)C2=C1CCCC2.Cl | 74 | 3.4 | 24.7 | 80 | 252 | 61 | 101 | – | > 60 | 6200 | – | – | –
6 | COC1=CC(c2ccc(Cc3ccc(OC)cc3)[nH]2)=N/C1=C\Nc1ccc(Cl)cc1 | – | – | 93.5 | 101 | – | – | – | ~7 | – | – | – | – | –
7 | CC1=C(C)/C(=C/NC2CCCCCC2)N=C1c1ccc[nH]1.Cl | 55 | 16 | 18.2 | 62.8 | 908 | 268 | 79.5 | < 80 | 45.1 | 21300 | – | – | –
8 | CC1=CC(c2ccc[nH]2)=N/C1=C\NC1CCCCCC1 | – | – | 26.3 | 88.4 | – | – | – | ~75 | – | – | – | – | –
9 | CCc1ccc(C2=N/C(=C\NC3CCCCCCC3)C(C)=C2C)[nH]1.Cl | 31.4 | 18 | 1.3 | 53.6 | 573 | – | – | > 96 | > 60 | – | > 60 | – | –
10 | COC1=CC(c2ccc[nH]2)=N/C1=C\Nc1ccc(Oc2ccc(C)cc2)cc1 | 93 | 29 | 26 | 69.8 | 2740 | 6 | 285 | – | > 60 | 1730 | 46.9 | – | –
11 | CC1=C/C(=C\NC23CC4CC(CC(C4)C2)C3)N=C1c1ccc[nH]1.Cl | 48 | 24 | 15.4 | 86.9 | 1130 | 300 | 100 | – | > 60 | – | – | – | –
12 | CCc1c(C)[nH]c(C2=N/C(=C\NC34CC5CC(CC(C5)C3)C4)C(C)=C2C)c1C.Cl | 54 | 12 | 10.7 | 63.5 | 675 | 263 | 81.2 | – | > 60 | 21300 | 29 | – | –
13 | COC1=CC(c2ccc[nH]2)=N/C1=C\Nc1ccc(F)c(OC)c1.Cl | – | – | 98.3 | 58.7 | – | – | – | ~2 | > 60 | – | – | – | –
14 | CCC1=CC(c2ccc[nH]2)=N/C1=C\NC1CCCCCC1 | – | – | 42.1 | 88.7 | – | – | – | ~60 | – | – | – | – | –
15 | CCC1=C(CC)/C(=C/N[C@H]2CC[C@H](C)CC2)N=C1c1ccc[nH]1.Cl | 73.3 | 19 | 17.1 | 87.8 | 1420 | – | – | – | 23.3 | 15900 | – | Active | Active
16 | COC1=CC(c2ccc[nH]2)=N/C1=C\NCC1CCCCCC1.Cl | 48.5 | > 21 | 5.3 | 72.2 | > 1000 | 69 | 88 | – | 18.6 | 6060 | – | – | –
17 | COC1=CC(c2ccc[nH]2)=N/C1=C\Nc1ccc(Cl)c(OC)c1.Cl | – | – | 77.6 | 57.3 | – | – | – | ~22 | > 60 | – | > 60 | – | –
18 | Cl.FC(F)(F)Oc1ccc(C2=CC(c3ccc[nH]3)=N/C2=C\NC23CC4CC(CC(C4)C2)C3)cc1 | 90.5 | 10 | 39 | 70.6 | 908 | 215 | 398 | – | > 60 | 85500 | > 60 | – | –
19 | COC1=CC(c2ccc[nH]2)=N/C1=C\N[C@H]1CC[C@H](C(F)(F)F)CC1.Cl | 46.7 | 24 | 9.48 | 74.4 | 1100 | 26 | 198 | – | 13 | 5120 | – | – | –
20 | Cl.Clc1ccc(OC2=CC(c3ccc[nH]3)=N/C2=C\NC23CC4CC(CC(C4)C2)C3)cc1 | 38.3 | 15 | 7.16 | 67.1 | 567 | 80 | 181 | – | > 60 | 14500 | > 60 | – | –
21 | Cl.Fc1cc(F)cc(OC2=CC(c3ccc[nH]3)=N/C2=C\NC23CC4CC(CC(C4)C2)C3)c1 | 79 | 8.6 | 27.3 | 59.3 | 680 | 323 | 184 | – | > 60 | 59400 | > 60 | – | –
22 | CCCCCCN/C=C1\N=C(c2ccc[nH]2)C=C1OC.Cl | 52.5 | > 19 | 11.1 | 127 | > 1000 | 226 | 118 | – | 17.1 | 26700 | – | – | –
23 | CC1=C(C)/C(=C/NC2CCCCCCC2)N=C1c1ccc[nH]1 | – | – | 33.5 | 43.5 | – | – | – | < 80 | – | – | – | – | –
